Bioassay records deposited in PubChem by several laboratories.
Sampled rows, rich in hits. Any-hit rate of the full collection: about 11%.
Diaph act CS – counter-screen for diaphorase-based assays: diaphorase activators and chemical reducers. Diaphorase/resazurin coupled assay, resorufin fluorescence, 16 min; stronger effect = higher value; 1 = vehicle wells, 0 = NADH-free wells. activation factor at 20 µM. 190,000 tested, 0.005% active;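 active = diaphorase activity raised at least twofold by the compound at 20 µM; inactive = activation factor below 2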
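Material: bacterial diaphorase enzyme (C. kluyveri); amount: enzyme 0.07 U/mL final; reagent: NADH substrate 0.114 mM plus resazurin dye 0.1 mM, final; doses: single compound dose of 20 µM, 1% DMSO final; timing: 16 min enzyme reaction, ambient temperature; measured by: fluorescence of resorufin, 544 nm excitation, 590 nm emission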
G6PDH CS – L. mesenteroides G6PDH inhibition counter-screen; Purified L. mesenteroides G6PDH, diaphorase/resazurin coupled fluorescence, 45 min; inhibition, % at 5 µM; 200,000 tested, 0.12% active; AID 1020
WT yeast gro inh – growth inhibition of WT yeast, mitochondrial fusion screen; 190,000 tested, 2.1% active; mitochondrial fusion phenotypic screen, WT strain; inhibition, % at 10 µM; in the data active = inhibition above about 58%; tested in S. cerevisiae
Diaph inh CS – counter-screen for diaphorase-based assays: diaphorase inhibitors and chemical oxidizers; inhibition, % at 20 µM; 190,000 tested, 0.69% active; AID 1217; diaphorase resazurin-to-resorufin fluorescence, NADH, 16 min; bacterial (C. kluyveri) enzyme, not human;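 active = primary screen inhibition at 20 µM above a set limit, cut at about 50% in these data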
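System: Bacterial diaphorase enzyme (C. kluyveri) | Incubation: 16-min room-temperature incubation before reading | Benchmarks: No-NADH positive control and DMSO neutral control | Measured by: Resorufin fluorescence 544/590 nm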
L major viab – reduces viability of Leishmania major promastigotes. resazurin fluorescence viability. 200,000 tested, 9% active. inhibition, % at 10 µM;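 note: promastigotes grown with compound for 44 hours at 28 °C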
Of the large screens only hits and unclear results are named; the others gave an inactive call. Cut-off read from the data, not from the text of the source, unless noted: active = inhibition above about 50%; inactive = the rest.

COc1ccc(C(=O)CC(=O)C(=O)NCCc2cccc(C)c2)cc1	L major viab 63.6
CCOc1ccccc1-n1c(SCC(=O)N2CCCc3ccccc32)nnc1-c1cccnc1	L major viab 53
Cc1ccc(-c2csc3ncnc(SCC(=O)Nc4nnc(C)s4)c23)cc1	none
O=C(c1ccc([N+](=O)[O-])cc1)N1CCSC1c1cccc(Cl)c1 (stereo not drawn)	L major viab 51
Fc1cccc2sc(Nc3nc4ccccc4s3)nc12	none
O=C(Nc1ccccc1Oc1ccccc1)C1CCCC1	none
CC(C)OC(=O)c1c(NC(=O)Cn2cnc([N+](=O)[O-])n2)sc2c1CCCC2	L major viab 85
O=C(Nc1ccc(F)cc1)NC1(C(=O)NCc2ccco2)CCCCC1	L major viab 82
COc1ccc(C2NC(=S)NC3=C2CCc2cc(OC)ccc23)cc1 (stereo not drawn)	L major viab 62.5
Cc1onc(-c2c(Cl)cccc2Cl)c1C(=O)NCCc1ccc(S(N)(=O)=O)cc1	none
O=C(NCC1CCCN(Cc2ccc3nonc3c2)C1)c1cccc(C(F)(F)F)c1 (stereo not drawn)	L major viab 87 (no result: Diaph act CS, Diaph inh CS)
Cc1cc(Cl)ccc1OCc1n[nH]c(=S)n1C1CCCCC1	WT yeast gro inh 94
CCOC(=O)c1[nH]c(C)c(CC(C)C)c1C	none
CCOC(=O)N1CCN(S(=O)(=O)c2ccc(C(=O)Nc3ccc4c(c3)C(=O)NC4=O)cc2)CC1	L major viab 55.6
CCOc1ccc(CSCCNC(=S)Nc2ccccc2)cc1	WT yeast gro inh 71
Cc1noc(C)c1S(=O)(=O)N(C)CC(=O)Nc1ccc(F)cc1	none
NC(=O)c1nnn(-c2nonc2N)c1-c1ccc([N+](=O)[O-])cc1	none
CCOC(=O)N1CCN(C(=O)CN(C2CCCCC2)S(=O)(=O)c2ccc(C)cc2)CC1	none
O=C(/C=C/c1ccncc1)c1ccc2c(c1)OCCO2	L major viab 100
O=C(c1ccco1)N1CCN(CCOCCOc2cccc3ccccc23)CC1	L major viab 90
COc1ccc(C(=O)N[C@H]2COC(C)(C)O[C@H]2c2ccccc2)cc1	none
O=c1c2c3nc4ccccc4nc3n(/N=C/c3cccs3)c2ncn1-c1ccccc1	none (no result: WT yeast gro inh, L major viab)
Cc1cccc(C2c3[nH]c4ccccc4c3CCN2C(=O)c2noc3c2CCCC3)n1 (stereo not drawn)	WT yeast gro inh 60
Cc1ccc(NC(=O)C2C3/C=C\CCCCC32)cc1C (stereo not drawn)	none
O=C(O)CNC(=O)c1nc(-c2ccccc2)n(-c2ccccc2)n1	none
Cc1ccccc1NS(=O)(=O)c1cc(C(=O)N2CCCC2)ccc1C	none
CC(C)(C)Cc1nc(-c2ccc(Cl)cc2)no1	none
COc1cc(/C=C/C(=O)OCC(=O)N2CCc3ccccc3C2)ccc1O	L major viab 76
Cc1ccc(N)c2c1OCCC2=O	Diaph inh CS 57
COCc1cc(N2CCCCC2)nc(-c2ccccc2)n1	none
COc1cc(-c2nc3ccccc3s2)ccc1O	none (no result: WT yeast gro inh)
Cc1cccc(NC(=S)N=Nc2c(O)n(CN3CCOCC3)c3ccccc23)c1C	WT yeast gro inh 69, L major viab 96
O=S(=O)(c1ccccc1Cl)N1CCCC1c1nc(-c2ccccc2Cl)no1 (stereo not drawn)	L major viab 89
CCOC(=O)c1ccccc1NC(=O)c1ccc2nccnc2c1	Diaph inh CS 55
Oc1c(Br)cc(Br)cc1/C=N/c1nc2c(s1)CCCC2	none (no result: Diaph act CS, G6PDH CS, Diaph inh CS)
CC(C)C(c1nnnn1C(C)(C)C)N1CCN(c2cccc(Cl)c2)CC1 (stereo not drawn)	WT yeast gro inh 75
O=C(NNC(=S)NC(=O)C12CC3CC(CC(C3)C1)C2)c1ccncc1	WT yeast gro inh 79.7, Diaph inh CS 50.9, L major viab 77.8
O=C(NCC(c1cccnc1)N1CCN(c2ccc(F)cc2)CC1)c1ccc2c(c1)OCO2 (stereo not drawn)	L major viab 95
COc1ccc(S(=O)(=O)N(C)CC(=O)N2CCC(C(N)=O)CC2)cc1Cl	none
CC/C(=N\NC(=O)c1ccncc1)C12CC3CC(CC(C3)C1)C2	L major viab 88.7
COCc1cc(=O)n2[nH]c(-c3ccccc3)cc2n1	none
CCOC(=O)c1c(C)n(C)c2ccc(OCC(O)Cn3nc(C)cc3C)cc12 (stereo not drawn)	L major viab 86
COc1ccc(CNn2c(-c3ccccc3F)nc3ccccc3c2=O)cc1OC	none
CCN(CC)C(=O)C1CCCN(c2ccccc2[N+](=O)[O-])C1 (stereo not drawn)	none
O=C(Nc1ccccc1[N+](=O)[O-])c1cccnc1Cl	none
COc1cc(OC)c(-c2c3cc(O)c(=O)cc-3oc3cc(O)c(O)cc23)cc1OC	WT yeast gro inh 59, Diaph inh CS 81
Cc1ccc(-n2c(=O)[nH]c3c(oc4ccccc43)c2=O)cc1	none
CCCC[n+]1ccn(C2=C([O-])c3ccccc3C(=O)/C2=N\S(=O)(=O)c2ccccc2)c1	G6PDH CS 56
CCN1CC(CN(C)Cc2nc(-c3ccco3)oc2C)CC1=O (stereo not drawn)	none
Cc1ccc([N+](=O)[O-])cc1N/C=C1\CCCCC1=O	none
CC(C)C(c1nnnn1C1CCCC1)N(C)C1CCCCC1 (stereo not drawn)	none
Clc1ccc(Oc2cccc(/C=N/n3cnnc3)c2)cc1	WT yeast gro inh 68
COc1ccc(N/C(N)=N/c2nc(CSc3ccc(C)cc3)cc(=O)[nH]2)cc1	WT yeast gro inh 80
COc1ccc(OCCNC(=S)Nc2cccc3ccccc23)cc1	WT yeast gro inh 60.2
Cn1c(SCc2cc([N+](=O)[O-])cc3c2OCOC3)nnc1-c1ccccn1	none
Cc1c(CCOC(=O)C23CC4CC(CC(C4)C2)C3)sc[n+]1Cc1ccccc1	L major viab 98.5
Cc1nc2ccc(NS(=O)(=O)c3ccc4c(c3)OCCO4)cc2s1	none
Cc1c(N2C(=O)c3ccc(Br)cc3C2=O)c(=O)n(-c2ccccc2)n1C	none
Cn1cnc([N+](=O)[O-])c1S(=O)(=O)c1cccc(Cl)c1	L major viab 65
CCOC(=O)C1=C(C)Nc2nc(=S)[nH]n2C1c1ccc(Cl)cc1 (stereo not drawn)	L major viab 94
C[n+]1c2n(c3ccccc31)N=C(c1ccccc1)CS2	L major viab 97.6
O=C(NNc1nc2cc3c(cc2s1)OCCO3)c1ccc(F)cc1	none
COc1ccc(CNc2ccc(Br)cc2)cc1	L major viab 98.8
Cc1cc(C)c2cc(CN(Cc3nnnn3C3CCCCC3)CC3CCCO3)c(=O)[nH]c2c1 (stereo not drawn)	L major viab 99
CCOc1nc(Nc2ccc(F)cc2)nc(N2CCN(c3ccc(OC)cc3)CC2)n1	L major viab 70
